# Screening results deposited in PubChem BioAssay by Sanford-Burnham Center for Chemical Genomics.
# PMI activator: activators of human phosphomannose isomerase; activation factor at 20 µM; purified human PMI, coupled resazurin fluorescence, 20 min; active compounds read high; 1 = vehicle control, 0 substrate-free wells; 0.005% of 190,000 active; P34949;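 active = activation factor of 2 or more at 20 µM, relative to plate controls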
# Target sequence (P34949 whole entry, looked up): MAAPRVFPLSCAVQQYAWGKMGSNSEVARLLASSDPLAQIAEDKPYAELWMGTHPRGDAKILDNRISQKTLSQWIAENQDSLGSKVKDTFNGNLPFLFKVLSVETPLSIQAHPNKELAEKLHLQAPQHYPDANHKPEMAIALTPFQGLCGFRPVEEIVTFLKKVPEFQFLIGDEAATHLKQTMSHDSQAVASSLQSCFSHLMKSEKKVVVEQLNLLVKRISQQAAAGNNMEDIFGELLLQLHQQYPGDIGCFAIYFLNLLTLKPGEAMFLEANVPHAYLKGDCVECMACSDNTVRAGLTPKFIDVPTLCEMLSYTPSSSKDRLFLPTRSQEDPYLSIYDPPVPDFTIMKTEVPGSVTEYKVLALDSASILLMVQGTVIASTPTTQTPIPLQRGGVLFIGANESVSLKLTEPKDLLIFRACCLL
# Diaph inh CS: inhibits diaphorase or chemically oxidizes, flagging diaphorase assay artifacts | diaphorase resazurin-to-resorufin fluorescence, NADH, 16 min; bacterial (C. kluyveri) enzyme, not human | inhibition, % at 20 µM | 0.69% of 190,000 active;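 active = primary screen inhibition at 20 µM above a set limit, cut at about 50% in these data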;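 note: plate controls were DMSO with full reaction for no effect and wells lacking NADH for full effect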
#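 System: Diaphorase enzyme from Clostridium kluyveri | Amount: Enzyme working solution with 0.14 U/mL diaphorase | Benchmarks: No-NADH positive control and DMSO neutral control | Signal: Fluorescence of resorufin formed from resazurin, Ex 544/Em 590 nm | Schedule: 16-min room-temperature incubation before reading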
# Diaph act CS: activates diaphorase or chemically reduces, flagging diaphorase assay artifacts. 0.005% of 190,000 active. AID 1229. Diaphorase/resazurin coupled assay, resorufin fluorescence, 16 min; active compounds read high; 1 = vehicle wells, 0 = NADH-free wells. activation factor at 20 µM;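 active = diaphorase activity raised at least twofold by the compound at 20 µM; inactive = activation factor below 2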
#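 Measured by – red resorufin fluorescence at 544/590 nm excitation/emission · Test system – Clostridium kluyveri diaphorase, purified enzyme · Incubation – reaction time 16 min, room temperature · Buffer or medium – 50 mM HEPES pH 7.4 with 4.542 mM MgCl2, 0.005% Tween 20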
# G6PDH counter: L. mesenteroides G6PDH inhibition counter-screen | Purified L. mesenteroides G6PDH, diaphorase/resazurin coupled fluorescence, 45 min | inhibition, % at 5 µM | 0.12% of 200,000 active; in the data active = inhibition above about 50%
# PMI act satM6P: increases human PMI activity with near-saturating mannose 6-phosphate. AID 1216. 0.34% of 190,000 active. activation factor at 20 µM. coupled PMI enzyme assay, resazurin fluorescence, 20 min; active compounds read high; 1 = untreated enzyme, 0 = substrate-free blank;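 active = activation factor of 2 or more at 20 µM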
#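 assay system = human phosphomannose isomerase with PGI, G6PDH, diaphorase coupling enzymes | quantity = 15 ng/mL PMI | incubation = enzyme reaction with compound 20 min at room temperature | medium = HEPES pH 7.4 buffer with MgCl2 and Tween-20 | compound dosing = one concentration, 20 µM, in 1% DMSO | measured by = Diaphorase-driven resazurin-to-resorufin fluorescence, excitation 544, emission 590 nm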
# Starred values were filed as active, the others as inactive; . = no result given. Sampled rows, rich in hits. Any-hit rate of the full collection: about 1.1%.
SMILES,PMI activator,Diaph inh CS,Diaph act CS,G6PDH counter,PMI act satM6P
CCc1ccc2c(CN3CCc4cc(OC)c(OC)cc4C3)cc(=O)oc2c1,1.5,10,0.9,10,2.2*
COc1ccccc1CNCc1cc(OC)c(OC)c(OC)c1,1.1,7,0.9,5,1.1
CCCCCCCCCCCC(=O)N/N=C/c1ccco1,0.9,8,0.9,9,1
CCOc1c(Cl)cc(CNc2ccc(N3CCCC3)cc2)cc1OC,0.1,74*,0.3,12,0.2
O=c1nc2s/c(=C\c3ccc(-c4ccccc4[N+](=O)[O-])o3)c(=O)n2nc1-c1ccccc1,1,69*,0.3,32,0.5
Cc1ccc(S(=O)(=O)N/N=C\c2ccc(C)o2)cc1,1.1,7,0.9,-6,1
Cc1cc(N=Cc2c(O)ccc3cc(Br)ccc23)no1,0.5,64*,0.4,23,0.4
Cc1cc(O)c(/C=N/Nc2ccc(Cl)cc2)c(=O)o1,1.3,11,0.9,7,2.1*
COc1cc(/C=N/NC(=S)Nc2cccc(Cl)c2C)ccc1OCC(=O)N1CC(C)OC(C)C1 (centres undefined),1,54*,0.5,-24,0.9
Cc1ccc(-c2cccc(OC(=O)c3ccccc3F)c2)cc1,1,10,0.9,-6,1
CCCCNC1=CC(=O)C(=O)c2ccccc21,.,.,.,60*,.
CCCCn1c(N)c(C(=S)NC(=O)CC(C)(C)C)c(=O)n(C)c1=O,0.8,62*,0.4,-6,0.8
O=C(Nc1ccccc1)c1ccc2nc(-c3ccco3)c(-c3ccco3)nc2c1,1,79*,0.2,-9,1.3
c1ccc2c3c([nH]c2c1)-c1[nH]ncc1CC3,0.5,64*,0.4,17,0.6
CCN(C(=O)c1cc2cc3ccc(C)cc3nc2o1)c1ccc(OC)cc1,0.8,60*,0.4,-45,0.8
CC(=O)Nc1ccc(S(=O)(=O)Nc2nc3ccccc3nc2N2CCCC2)cc1,1,50*,0.5,-3,1.1
O=S(=O)(c1ccc(F)c(F)c1F)N1CCN(C(=S)Nc2ccccc2)CC1,1,14,0.9,6,1
Cc1cc(C)n(CC(=O)N/N=C/c2ccccn2)n1,0.9,8,0.9,6,0.9
CCOC(=O)c1c(NC(=O)C2C3C=CC(C3)C2C(=O)O)sc2c1CCC(CC)C2 (centres undefined),0.9,16,0.8,2,0.9
O=C(c1ccc(Cn2c(=S)[nH]c3cc4c(cc3c2=O)OCO4)cc1)N1CCN(c2ncccn2)CC1,1,16,0.8,-6,1
N[C@@H](CO)c1nnc([C@H](Cc2ccc(O)cc2)NC(=O)C2CCNCC2)o1,1,19,0.8,6,1
Nc1c(C(=O)NC2CC2)c2nc3ccccc3nc2n1-c1ccc2c(c1)OCO2,0.9,66*,0.3,12,0.5
O=C(O)c1ccccc1-c1ccccc1C(=O)NNc1ccccc1,1.7,5,0.9,-1,2.9*
Cc1nn(C(=O)Cn2cc([N+](=O)[O-])cn2)c(C)c1Cl,1,10,0.9,3,1
COc1ccc(/C=N/Nc2nc(N3CCCC3)nc(N3CCCC3)n2)cc1O,1.1,6,0.9,10,1.1
SMILES,PMI activator,Diaph inh CS,Diaph act CS,G6PDH counter,PMI act satM6P
C[C@]12CC[C@@H]3c4cc(O)c(O)cc4CC[C@H]3[C@@H]1CC[C@@H]2O,0.5,66*,0.3,29,0.7
Cc1ccc(NC(=O)CN2C(=O)S/C(=C\c3ccc(-c4cccc(C(=O)O)c4C)o3)C2=O)cc1,1,28,0.7,4,1.1
CC(=O)c1cccc(NC(=O)COC(=O)c2n[nH]c3ccccc23)c1,1.1,1,1,-5,1
NNC(=S)Nc1ccc(Cl)cc1,0.9,-2,1,-4,1
C#CCOCCOCCOCCNc1nc(N2CCN(C(=O)[C@H](Cc3cc4ccccc4[nH]3)n3cc([C@@H](N)C(C)CC)nn3)CC2)nc(N2CCN(C(=O)[C@H](Cc3cc4ccccc4[nH]3)n3cc([C@@H](N)CC(C)C)nn3)CC2)n1 (some centres undefined),1.2,-45,1.5,-2,1.1
Cc1ccc(CO/N=C/c2c(O)cc(C)oc2=O)cc1,1.1,3,1,3,1.1
O=C(CCC1CCCN(Cc2ccc3c(c2)CCO3)C1)NCc1ccc(F)c(F)c1 (centres undefined),0.9,7,0.9,2,1
CC(C)=CCN1CCN(Cc2cc(C(C)C)n[nH]2)CC1CCO (centres undefined),0.9,9,0.9,1,1
CCCCCCCCCCSc1n[nH]c(N)n1,0.8,21,0.8,16,0.9
CC1CCN(C(=O)c2cc3ccccc3c(=O)o2)CC1,1,8,0.9,1,1
O=C(COc1ccc(Cl)cc1)NNC(=O)c1cccnc1,1,-16,1.2,21,1
COc1cc(NC(=O)Cn2c(=O)n(-c3cccc(C)c3)c(=O)c3c(C)c(C)sc32)cc(OC)c1,1,-6,1.1,-12,1.1
CC(C)c1ccc(S(=O)(=O)c2ccc(NN)cc2)cc1,1.6,15,0.9,8,2.2*
CCn1c2ccccc2c(=O)c2ccccc21,1,9,0.9,4,1
Cc1ccc(-n2c(=S)[nH]c3[nH]ncc3c2=O)cc1,0.9,48,0.5,5,1.1
Cc1cc(C)n2nc(SCc3nnc(SCc4ccccc4Cl)s3)nc2n1,0.9,58*,0.4,-10,0.9
O=C(NCc1ccccc1Cl)c1ccc(S(=O)(=O)Nc2cccc(C(F)(F)F)c2)cc1,0.7,24,0.8,15,0.8
COc1ccc(NC(=S)Nc2ccc3nccnc3c2)cc1,0.2,65*,0.3,15,0.3
O=[N+]([O-])c1ccccc1/C=C/C=N/n1c(-c2ccc(Cl)cc2)n[nH]c1=S,1.3,22,0.8,-1,1.2
COc1ccc2c(c1)-c1nc(NC(=O)c3ccco3)sc1CC2,0.8,19,0.8,1,0.7
CCOC(=O)C(=NC(C)CC)NNc1ccc(Br)cc1 (centres undefined),1.6,6,0.9,6,2.7*
COc1cccc2c(=O)c3cccc(N)c3[nH]c12,0.5,86*,0.1,28,0.3
COc1ccc(C(=O)NNc2ccccc2)cc1OC,1.4,22,0.8,4,2.2*
